Bioassay records (PubChem)
Sampled rows, rich in hits. Any-hit rate of the full collection: about 10%.
PMI activator = activators of human PMI, primary screen, biochemical, fluorescence intensity, near-Km mannose 6-phosphate; 0.005% of 190,000 active; Mannose-6-phosphate isomerase (Homo sapiens), P34949; activation factor at 20 µM; AID 1214, 2008; purified human PMI, coupled resazurin fluorescence, 20 min; stronger effect = higher value; 1 = vehicle control, 0 substrate-free wells;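 active = activation factor of 2 or more at 20 µM, relative to plate controls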
Target sequence (P34949 whole entry, looked up): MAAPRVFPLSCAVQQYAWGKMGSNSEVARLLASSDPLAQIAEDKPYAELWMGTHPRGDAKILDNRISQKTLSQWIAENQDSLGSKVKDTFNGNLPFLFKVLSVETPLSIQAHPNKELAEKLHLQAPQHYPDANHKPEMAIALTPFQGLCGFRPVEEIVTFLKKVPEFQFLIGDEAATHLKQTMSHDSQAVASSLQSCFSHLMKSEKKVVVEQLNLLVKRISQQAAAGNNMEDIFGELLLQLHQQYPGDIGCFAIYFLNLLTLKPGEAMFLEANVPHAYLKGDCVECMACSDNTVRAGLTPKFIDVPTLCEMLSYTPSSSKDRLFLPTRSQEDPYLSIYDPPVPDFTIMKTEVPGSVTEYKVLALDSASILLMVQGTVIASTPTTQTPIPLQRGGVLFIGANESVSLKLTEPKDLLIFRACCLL
L major viab = Leishmania major promastigote growth inhibition, primary screen; inhibition, % at 10 µM; 9% of 200,000 active; AID 1063, 2008; Leishmania major promastigotes, resazurin fluorescence viability; in the data active = inhibition above about 50%;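 note: promastigotes grown with compound for 44 hours at 28 °C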
Diaphorase act = compounds boosting diaphorase resazurin reduction – biochemical, uHTS, resorufin fluorescence, counter-screen for diaphorase-coupled primary assays, primary screen. AID 1229, 2008. activation factor at 20 µM. Diaphorase/resazurin coupled assay, 16 min; stronger effect = higher value; 1 = vehicle wells, 0 = NADH-free wells. 0.005% of 190,000 active;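 active = diaphorase activity raised at least twofold by the compound at 20 µM; inactive = activation factor below 2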
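Material: purified diaphorase enzyme from Clostridium kluyveri / Medium: HEPES pH 7.4 buffer with MgCl2 and Tween 20 / Schedule: enzyme reaction of 16 min at room temperature / Measured by: resorufin fluorescence, excitation 544 nm, emission 590 nm / Evaluation: rise in resorufin formation, marking diaphorase activation or chemical reduction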
PMI act hi M6P = human PMI activators, high substrate, primary screen, biochemical, fluorescence intensity, near-saturating mannose 6-phosphate | Mannose-6-phosphate isomerase (Homo sapiens), P34949 | activation factor at 20 µM | 0.34% of 190,000 active | coupled PMI enzyme assay, resazurin fluorescence, 20 min; stronger effect = higher value; 1 = untreated enzyme, 0 = substrate-free blank | AID 1216, 2008;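 active = activation factor of 2 or more at 20 µM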
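Material: human phosphomannose isomerase with PGI, G6PDH, diaphorase coupling enzymes / Reagent: Man-6-P substrate 1.0 mM / Dosing: single compound dose of 20 µM, 1% DMSO final / Incubation: enzyme reaction with compound 20 min at room temperature / Signal: resorufin fluorescence (Ex 544/Em 590 nm) from resazurin via diaphorase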
WT yeast gro inh = growth inhibition of WT strain, primary screen, mitochondrial fusion inhibitor project, WT and mutant strains, chemical genetic. mitochondrial fusion phenotypic screen. inhibition, % at 10 µM. 2.1% of 190,000 active. AID 1362, 2008; in the data active = inhibition above about 58%; tested in S. cerevisiae
The depositor's hits bear a star.

SMILES	PMI activator	L major viab	Diaphorase act	PMI act hi M6P	WT yeast gro inh
CCOc1cccc2cc(C(=O)Nc3ccccc3-c3ccccc3)c(=O)oc12	0.8	44	0.9	0.9	-16
CC1CCCN(CCC(=O)c2ccc(Br)cc2)C1 (stereo not given)	0.4	96*	0.8	0.4	-6
CCCCOc1ccccc1/C=N/NC(=O)CC#N	0.9	-3	0.9	0.9	3
COCCNC(=S)NC1CC2CCCC(C1)N2Cc1ccco1 (stereo not given)	1	-6	1	1	7
COc1ccc(Br)cc1CN1CCCC(C(=O)N2CCCCC2)C1 (stereo not given)	1	0	0.9	1.1	-5
COc1ccc(Cc2nnc(N/N=C/c3ccc(O)cc3)[nH]c2=O)cc1OC	0.9	98*	0.8	1.2	-6
Cc1ccc(NC(=O)NNC(=O)c2cccs2)cc1	0.9	-4	0.9	0.9	1
CCc1ccc(CN(C)C(=O)CCc2nnc(CCc3ccccc3OC)o2)nc1	0.9	-8	0.8	0.9	-9
CC(=O)Nc1ccc(NC(=O)CSc2nnc(C)c(=O)[nH]2)cc1	1	-5	1	1	-14
NNc1ccccc1C(F)(F)F	2*	-12	0.9	3.1*	-7
COc1ccc(CC2(C)OC(c3ccccc3)=NN2C(C)=O)cc1 (stereo not given)	1.1	53*	1	1.1	-4
COc1ccc(-c2nnc(SCc3nnc(-c4ccc(Cl)cc4)o3)n2-c2ccccc2)cc1	0.7	89*	0.7	0.8	64*
O=C(Nc1ccc(Cl)cc1)N1CCCN(Cc2ccccc2F)C1	0.8	57*	0.7	0.9	8
N=c1n(Cc2ccc(Cl)cc2)c2ccccc2n1CC(O)COc1ccccc1 (stereo not given)	1	100*	0.9	0.9	55
O=C(COC(=O)Cc1ccc(Br)cc1)NC1CCCCCC1	0.9	3	0.9	1	-3
CCCC(NCC(O)COc1ccc(-c2ccccc2)cc1)c1ccccc1 (stereo not given)	1	82*	1.1	0.9	88
COc1ccc(NC(=O)N2c3ccccc3CC2C)cc1OC (stereo not given)	1	4	0.9	1	95*
CC(=O)N1N=C(c2cccc([N+](=O)[O-])c2)OC1c1cccc(Br)c1 (stereo not given)	1	12	0.8	1	66*
Cc1cc(Nc2ccccc2)c2c([N+](=O)[O-])ccc(C)c2n1	0.8	26	0.8	0.9	71*
O=C(O)CCc1ccc(-c2ccc(F)cc2)n1Cc1ccco1	1	5	0.9	1.1	63*
CC(C)c1nnc(NC(=O)CCC(=O)N2CCN(Cc3ccccc3)CC2)s1	1.1	-5	0.9	1	-1
COC(=O)C1=C(O)/C(=C\c2ccc(CNS(=O)(=O)c3ccc(Cl)cc3)o2)N=C1C	1.3	53*	0.7	1.4	-5
O=C(NCCSc1c[nH]c2ccccc12)c1ccc2c(c1)OCO2	1	3	0.6	0.8	12
COc1cc(NS(C)(=O)=O)cc(OC)c1OC	1.1	-3	0.9	1.1	-6
Cc1cc2nc(C3CCCN(C(=S)Nc4ccccc4C)C3)[nH]c2cc1C (stereo not given)	0.9	5	0.9	1	-2
S=C(NCc1cccnc1)Nc1cccc2ccccc12	1	92*	1	0.9	-6
